EBI2 antag: antagonists of human EBI2 receptor; inhibition, % at 5 µM; actives 0.81% (n = 360,000); EBI2 beta-arrestin recruitment, luminescence, 7a,25-OHC stimulated; P32249; in the data active = inhibition above about 38%;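 also: enzyme fragment complementation signal reports receptor beta-arrestin coupling in cells; 0% = agonist plus DMSO wells and 100% = wells without agonist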
APJ ag: agonists of human APJ apelin receptor; actives 0.11% (n = 330,000); CHO-K1 APJ PathHunter beta-arrestin, luminescence; 0% DMSO wells, 100% apelin; activation, % at 20 µM;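 active = activation more than six SD over the plate average, tested at 20 µM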;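 also: 0% = DMSO alone and 100% = apelin-13 at 10 nM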
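Assay system: CHO-K1 cells stably expressing ProLink-tagged human APJ and arrestin–beta-gal acceptor. Compound dosing: 20 µM single point, 1% DMSO. Times: 16-18 h seeding, 90 min dark compound exposure, 60 min detection. Detection: beta-gal luminescence. Evaluation: APJ–arrestin association signal. Controls: negative DMSO alone, positive Apelin-13 at 10 nM.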
CCR6 antagonist: CCR6 (human) receptor antagonism. CHO-K1 CCR6 PathHunter beta-arrestin, luminescence, CCL20-stimulated. inhibition, % at 20 µM. actives 0.49% (n = 340,000). AID 493098;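 active = compounds whose inhibition of the agonist-driven luminescence signal at 20 µM reaches about 50%, limit read from the data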;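 also: cells stimulated with CCL20 at 14 nM final; plate controls were DMSO with CCL20 for no effect and DMSO without agonist for full effect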
CXCR6 block: blocks human CXCR6 beta-arrestin recruitment; O00574; actives 0.36% (n = 360,000); CHO-K1 PathHunter CXCR6 beta-arrestin, luminescence; AID 602244; inhibition, % at 20 µM; in the data active = inhibition above about 34%, passing the limit was not always enough;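 also: antagonist mode with CXCL16 agonist at 10 nM final; 0% = 10 nM CXCL16 with DMSO and 100% = unstimulated wells without agonist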
Target sequence (O00574 whole entry, looked up): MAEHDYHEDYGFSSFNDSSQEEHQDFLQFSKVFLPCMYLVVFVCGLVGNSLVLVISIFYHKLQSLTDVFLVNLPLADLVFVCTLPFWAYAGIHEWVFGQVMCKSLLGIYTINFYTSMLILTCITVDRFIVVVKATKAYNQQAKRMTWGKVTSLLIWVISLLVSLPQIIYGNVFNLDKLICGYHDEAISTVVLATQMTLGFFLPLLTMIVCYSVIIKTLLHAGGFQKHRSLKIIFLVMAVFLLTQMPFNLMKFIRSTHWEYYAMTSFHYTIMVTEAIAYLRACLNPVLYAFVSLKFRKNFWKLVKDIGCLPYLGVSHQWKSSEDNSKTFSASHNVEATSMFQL
APJ antagonist: antagonists of human APJ apelin receptor | P35414 | actives 0.32% (n = 330,000) | inhibition, % at 20 µM | CHO-K1 APJ beta-arrestin complementation, luminescence;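 active = inhibition above about 40% at 20 µM, limit read from the data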;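 also: cells challenged with 10 nM apelin-13 agonist together with compound; plate controls were apelin-13 plus DMSO wells for no effect and DMSO wells lacking apelin-13 for full effect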
EBI2 antag conf: confirmation of human EBI2 receptor antagonists. shares compounds with EBI2 antag. EBI2 beta-arrestin luminescence, 7a,25-OHC antagonism. inhibition, % at 5 µM. actives 29% (n = 2,400). AID 651997;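 active = inhibition of at least 50%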
EBI2 ag: activates EBI2, counter-screen for EBI2 antagonists; EBI2-expressing cells, agonist mode, luminescence, 60 min; 0% vehicle, 100% 7α,25-dihydroxycholesterol control; 2,400 tested, under 10 active; shares compounds with EBI2 antag; activation, % at 5 µM;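 active = activation of at least 50%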
bGal counter: inhibits E. coli beta-galactosidase, counter-screen for EBI2 antagonists | shares compounds with EBI2 antag | purified beta-galactosidase, luminescent Galacton Star, 15 min | inhibition, % at 5 µM | actives 1% (n = 2,400) | AID 652176;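 active = replicate-average signal at least 3 plate SD below neutral wells, shown as high inhibition, flagging enzyme-inhibiting false positives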;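 also: 0% = DMSO wells with enzyme and 100% = wells lacking enzyme; higher means stronger loss of beta-gal luminescence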
Numbers without * were called inactive; / = no result shown. An excerpt weighted towards active compounds, which were near 1.5% of everything screened.

SMILES	EBI2 antag	APJ ag	CCR6 antagonist	CXCR6 block	APJ antagonist	EBI2 antag conf	EBI2 ag	bGal counter
CCC(C)c1ccc(O)c(NC(=O)c2cccnc2)c1 (stereo not given)	-1	-7	2	-4	-9	/	/	/
COc1ccc2c(c1O)C(=O)c1ccccc1C2=O	/	2	/	/	-107	/	/	/
O=C(CSc1nnc(C23CC4CC(CC(C4)C2)C3)o1)Nc1ccc(N2CCOCC2)c(Cl)c1	58*	2	-6	2	-12	19	-2	-7
CCOC(=O)[C@]12CCC=C1N(Cc1ccco1)C(=O)[C@H](CC(=O)NCCCCc1ccccc1)C2	6	/	/	17	/	/	/	/
Cc1cc(SCC(=O)N/N=C/c2ccc(O)c(O)c2O)c(C)cc1Br	-5	5	13	-8	-30	/	/	/
COc1cccc(/C=C/C(=O)N2CCN(c3ccccn3)CC2)c1	75*	-7	8	1	0	48	-1	-13
CN1CCN(c2ccc([N+](=O)[O-])cc2C(=O)c2ccc(Br)cc2)CC1	7	-4	18	-2	8	/	/	/
CN(c1ccc([N+](=O)[O-])cc1C(=O)Nc1ccccc1)C1CCCCC1	41*	-2	25	14	22	32	0	-13
COc1ccccc1N(CC(=O)Nc1cccc(C(F)(F)F)c1)S(C)(=O)=O	-3	-3	12	2	5	/	/	/
CCOC(=O)CN(C(=O)CSc1nnc(CNc2ccc(C)cc2C)o1)c1ccccc1	45*	-2	-18	0	-8	21	-2	-10
COc1ccc(C(=O)N2CC(c3ccc(Cl)cc3)CC2=O)cc1 (stereo not given)	13	-9	2	-1	3	/	/	/
CCc1ccc(OCCNC(=O)c2ccc(S(=O)(=O)N(C)C)cc2)cc1	64*	-4	-1	-6	1	41	-1	-9
Cc1ccc(S(=O)(=O)Nc2ccc(-n3cnnn3)cc2)c(C)c1	-3	-5	3	3	-4	/	/	/
COc1ccc(-c2cc(-c3nnc(COC(=O)c4ccc(O)cc4)o3)c3ccccc3n2)cc1OC	46*	-1	-3	5	-31	8	4	5
C[C@H](CO)N1C[C@H](C)[C@@H](CN(C)CC2CC2)OCc2cnnn2CCCC1=O	-6	/	/	7	/	/	/	/
COc1cc(C(=O)N2CCN(CC(O)COc3ccccc3)CC2)cc(OC)c1OC (stereo not given)	-2	2	3	-5	-1	/	/	/
CC(C)C[C@H]1CNC(=S)N1C[C@H]1CCCN1C[C@H](CC(C)C)N1C[C@H](Cc2ccc(O)cc2)N(CC2CCCCC2)C1=S	61*	/	/	11	/	8	-1	-7
COc1ccc(-c2cc(C3CCN(Cc4cccc(C(F)(F)F)c4)CC3)[nH]n2)cc1	55*	1	-22	3	-5	31	0	9
Cc1ccc2cccc(OCC(=O)NCCC3=CCCCC3)c2n1	48*	0	19	-8	9	24	1	2
COc1ccc(NC2=CC(c3ccc(OC)c(OC)c3)N(c3ccc(OC)cc3)C2=O)cc1 (stereo not given)	14	-3	11	-4	1	/	/	/
N#Cc1ccccc1Sc1ccccc1C(=O)Nc1ccc2ccccc2c1	1	-2	27	0	14	/	/	/
Cc1ccc(C2CC(c3ccccc3)=NN2C(=O)CSc2nnc(-c3ccc(Cl)cc3)o2)o1 (stereo not given)	42*	0	4	11	5	2	-1	-6
COc1ccccc1N1CCN(C(=O)/C=C/c2ccccc2)CC1	84*	6	3	1	14	59*	-1	-12
COC(=O)[C@@]1(Cc2ccc(OC)cc2)[C@@H]2C(=CC(=O)[C@H]2CC(=O)C(=O)N2CCCC2)CN1C(=O)c1ccccc1	47*	2	17	1	4	61*	0	2
O=S(Cc1ccc(Cl)cc1)CC(O)COc1ccc(Cl)cc1 (stereo not given)	76*	-1	-13	-6	-17	60*	-1	-15
SMILES	EBI2 antag	APJ ag	CCR6 antagonist	CXCR6 block	APJ antagonist	EBI2 antag conf	EBI2 ag	bGal counter
COc1ccc(-c2ccc(C(=O)Nc3ccc(OC)nc3)c3occc23)c(C)c1	-1	/	/	-11	/	/	/	/
Cc1ccc2oc(=O)c3cnn(CC(=O)N4CCN(c5ccccc5)CC4)c3c2c1	23	4	24	8	11	/	/	/
COC(=O)c1ccc(C2C(Oc3ccc(OC)cc3)C(=O)N2CCc2ccc(OC)c(OC)c2)cc1 (stereo not given)	19	-3	4	6	5	/	/	/
O=C(COc1ccc(F)cc1)N1CCC(c2ccccc2)C1 (stereo not given)	57*	-5	-14	2	7	27	0	3
C[C@H]1CN([C@@H](C)CO)C(=O)CCCn2nncc2CO[C@H]1CN(C)S(=O)(=O)c1cccc(F)c1	-6	/	/	0	/	/	/	/
CC(C)C[C@@H](CN1CCC[C@@H]1CN1C(=S)NC[C@@H]1Cc1ccccc1)N1C[C@H](Cc2ccc(O)cc2)N(CCc2ccccc2)C1=S	37*	/	/	-1	/	5	1	7
Cc1cc(C)c(S(=O)(=O)Nc2ccc(N(C)C)cc2)c(C)c1-n1cnnn1	65*	2	-10	-8	-27	33	2	3
COCCCNC(=O)C[C@@H]1C[C@@]2(C(=O)OC)CC(C)(C)CC=C2N(Cc2ccccc2)C1=O	5	/	/	/	/	/	/	/
CC1(C(=O)NS(=O)(=O)c2cccs2)CCN1C(=O)CC1CC1 (stereo not given)	0	/	/	-8	/	/	/	/
Cc1[nH]c2ccc(C(=O)N3CCN(c4ccccc4Cl)CC3)cc2c1C	78*	0	-3	1	21	56*	1	3
CCOc1ccc(-c2nc(N)ncc2-c2ccccc2)c(O)c1	39	-2	3	6	-6	/	/	/
COc1cc(-c2nc3ccc(C)cn3c2NCc2ccccc2)ccc1-c1cccc(Cl)c1	80*	-3	14	8	20	66*	1	-5
COc1cccc(S(=O)(=O)N(C)C[C@H]2Oc3ncc(Br)cc3C(=O)N([C@@H](C)CO)C[C@@H]2C)c1	-3	/	/	-6	/	/	/	/
O=C1NC[C@H](CC2CCCCC2)N(CCc2cccc3ccccc23)C1=O	24	/	/	-6	/	/	/	/
CCCOc1ccc(C2=CC(=O)C[C@H](c3ccc(OC)cc3)C2)cc1	67*	-6	10	8	7	35	0	-13
OC[C@@H]1CN(Cc2ccccc2)C[C@H](n2cnc3c(NC4CC4)ncnc32)O1	24	/	/	6	/	/	/	/
Cc1cccn2c(=O)c3cc(C(=O)NC4CCCC4)n(C)c3nc12	-7	3	9	-11	-13	/	/	/
O=c1[nH]c(CN2CCN(S(=O)(=O)c3ccc(Cl)cc3)CC2)nc2cc(Cl)ccc12	89*	-3	-2	-11	8	69*	0	9

Screens (PubChem BioAssay)
